Source: ChEMBL document CHEMBL2157880, “Synthesis, antimycobacterial and antibacterial activity of ciprofloxacin derivatives containing a N-substituted benzyl moiety” (2012)
≈ marks a conversion by molar mass, not a printed value.

Tested on: Pseudomonas aeruginosa
Assay: Antibacterial activity against Pseudomonas aeruginosa 10-20 after 18 to 24 hrs by NCCLS method
Type: functional
Outline: (§1)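 Standard NCCLS (M100-S11) MIC testing against Gram-positive and Gram-negative strains. Plates were incubated at 35 °C for 18–24 h. The MIC was read as the lowest concentration giving complete inhibition of visible bacterial growth.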

Structure (SMILES)	MIC [µg/mL]
O=C(O)c1cn(C2CC2)c2cc(N3CCN(Cc4ccc5c(c4)OCO5)CC3)c(F)cc2c1=O	16 (≈ 34.4 µM)

Tested on: Staphylococcus aureus
Assay: Antibacterial activity against Staphylococcus aureus ATCC 2592 after 18 to 24 hrs by NCCLS method
Type: functional
Outline: as §1

Structure (SMILES)	MIC [µg/mL]
O=C(O)c1cn(C2CC2)c2cc(N3CCN(Cc4ccc5c(c4)OCO5)CC3)c(F)cc2c1=O	0.25 (≈ 0.537 µM)

Tested on: Staphylococcus aureus
Assay: Antibacterial activity against methicillin-sensitive Staphylococcus aureus 10-11 after 18 to 24 hrs by NCCLS method
Type: functional
Outline: as §1

Structure (SMILES)	MIC [µg/mL]
O=C(O)c1cn(C2CC2)c2cc(N3CCN(Cc4ccc5c(c4)OCO5)CC3)c(F)cc2c1=O	0.5 (≈ 1.07 µM)

Tested on: Klebsiella pneumoniae
Assay: Antibacterial activity against extended spectrum beta-lactamases producing Klebsiella pneumoniae 10-3 after 18 to 24 hrs by NCCLS method
Type: functional
Outline: as §1

Structure (SMILES)	MIC [µg/mL]
O=C(O)c1cn(C2CC2)c2cc(N3CCN(Cc4ccc5c(c4)OCO5)CC3)c(F)cc2c1=O	> 128

Tested on: Enterococcus faecalis
Assay: Antibacterial activity against Enterococcus faecalis 10-5 after 18 to 24 hrs by NCCLS method
Type: functional
Outline: as §1

Structure (SMILES)	MIC [µg/mL]
O=C(O)c1cn(C2CC2)c2cc(N3CCN(Cc4ccc5c(c4)OCO5)CC3)c(F)cc2c1=O	16 (≈ 34.4 µM)

Tested on: Staphylococcus aureus
Assay: Antibacterial activity against methicillin-resistant Staphylococcus aureus 10-11 after 18 to 24 hrs by NCCLS method
Type: functional
Outline: (§2)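 Incubated at 35 °C for 18–24 h under NCCLS (M100-S11) standards. MIC was read as the lowest concentration giving complete inhibition of visible bacterial growth.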

Structure (SMILES)	MIC [µg/mL]
O=C(O)c1cn(C2CC2)c2cc(N3CCN(Cc4ccc5c(c4)OCO5)CC3)c(F)cc2c1=O	32 (≈ 68.7 µM)

Tested on: Mycobacterium tuberculosis
Assay: Antimycobacterial activity against Mycobacterium tuberculosis H37Rv ATCC 27294 by microplate alamar blue assay
Type: functional
Outline: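 Microplate Alamar Blue fluorescence assay on strain H37Rv ATCC 27294. MIC was the lowest concentration cutting fluorescence by ≥90% against the mean of replicate bacterium-only controls.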

Structure (SMILES)	MIC [µg/mL]
O=C(O)c1cn(C2CC2)c2cc(N3CCN(Cc4ccc5c(c4)OCO5)CC3)c(F)cc2c1=O	2 (≈ 4.3 µM)

Tested on: Staphylococcus epidermidis
Assay: Antibacterial activity against methicillin-resistant Staphylococcus epidermidis 10-10 after 18 to 24 hrs by NCCLS method
Type: functional
Outline: as §2

Structure (SMILES)	MIC [µg/mL]
O=C(O)c1cn(C2CC2)c2cc(N3CCN(Cc4ccc5c(c4)OCO5)CC3)c(F)cc2c1=O	16 (≈ 34.4 µM)

Tested on: Staphylococcus aureus
Assay: Antibacterial activity against methicillin-sensitive Staphylococcus aureus 10-14 after 18 to 24 hrs by NCCLS method
Type: functional
Outline: as §1

Structure (SMILES)	MIC [µg/mL]
O=C(O)c1cn(C2CC2)c2cc(N3CCN(Cc4ccc5c(c4)OCO5)CC3)c(F)cc2c1=O	1 (≈ 2.15 µM)

Tested on: Staphylococcus aureus
Assay: Antibacterial activity against methicillin-resistant Staphylococcus aureus 10-13 after 18 to 24 hrs by NCCLS method
Type: functional
Outline: as §2

Structure (SMILES)	MIC [µg/mL]
O=C(O)c1cn(C2CC2)c2cc(N3CCN(Cc4ccc5c(c4)OCO5)CC3)c(F)cc2c1=O	64 (≈ 137 µM)

Tested on: Klebsiella pneumoniae
Assay: Antibacterial activity against extended spectrum beta-lactamases producing Klebsiella pneumoniae 10-2 after 18 to 24 hrs by NCCLS method
Type: functional
Outline: as §1

Structure (SMILES)	MIC [µg/mL]
O=C(O)c1cn(C2CC2)c2cc(N3CCN(Cc4ccc5c(c4)OCO5)CC3)c(F)cc2c1=O	> 128

Tested on: Pseudomonas aeruginosa
Assay: Antibacterial activity against Pseudomonas aeruginosa 10-9 after 18 to 24 hrs by NCCLS method
Type: functional
Outline: as §1

Structure (SMILES)	MIC [µg/mL]
O=C(O)c1cn(C2CC2)c2cc(N3CCN(Cc4ccc5c(c4)OCO5)CC3)c(F)cc2c1=O	16 (≈ 34.4 µM)

Tested on: Escherichia coli
Assay: Antibacterial activity against extended spectrum beta-lactamases producing Escherichia coli 10-4 after 18 to 24 hrs by NCCLS method
Type: functional
Outline: as §1

Structure (SMILES)	MIC [µg/mL]
O=C(O)c1cn(C2CC2)c2cc(N3CCN(Cc4ccc5c(c4)OCO5)CC3)c(F)cc2c1=O	16 (≈ 34.4 µM)

Tested on: Escherichia coli
Assay: Antibacterial activity against extended spectrum beta-lactamases producing Escherichia coli 10-3 after 18 to 24 hrs by NCCLS method
Type: functional
Outline: as §1

Structure (SMILES)	MIC [µg/mL]
O=C(O)c1cn(C2CC2)c2cc(N3CCN(Cc4ccc5c(c4)OCO5)CC3)c(F)cc2c1=O	> 128

Tested on: Escherichia coli
Assay: Antibacterial activity against Escherichia coli 10-2 after 18 to 24 hrs by NCCLS method
Type: functional
Outline: as §1

Structure (SMILES)	MIC [µg/mL]
O=C(O)c1cn(C2CC2)c2cc(N3CCN(Cc4ccc5c(c4)OCO5)CC3)c(F)cc2c1=O	16 (≈ 34.4 µM)

Tested on: Staphylococcus epidermidis
Assay: Antibacterial activity against methicillin-sensitive Staphylococcus epidermidis 10-15 after 18 to 24 hrs by NCCLS method
Type: functional
Outline: as §2

Structure (SMILES)	MIC [µg/mL]
O=C(O)c1cn(C2CC2)c2cc(N3CCN(Cc4ccc5c(c4)OCO5)CC3)c(F)cc2c1=O	16 (≈ 34.4 µM)

Tested on: Enterococcus faecium
Assay: Antibacterial activity against Enterococcus faecium 10-6 after 18 to 24 hrs by NCCLS method
Type: functional
Outline: as §1

Structure (SMILES)	MIC [µg/mL]
O=C(O)c1cn(C2CC2)c2cc(N3CCN(Cc4ccc5c(c4)OCO5)CC3)c(F)cc2c1=O	8 (≈ 17.2 µM)

Tested on: Staphylococcus aureus
Assay: Antibacterial activity against methicillin-sensitive Staphylococcus aureus 10-13 after 18 to 24 hrs by NCCLS method
Type: functional
Outline: as §1

Structure (SMILES)	MIC [µg/mL]
O=C(O)c1cn(C2CC2)c2cc(N3CCN(Cc4ccc5c(c4)OCO5)CC3)c(F)cc2c1=O	1 (≈ 2.15 µM)

Tested on: Klebsiella pneumoniae
Assay: Antibacterial activity against extended spectrum beta-lactamases producing Klebsiella pneumoniae 10-1 after 18 to 24 hrs by NCCLS method
Type: functional
Outline: as §1

Structure (SMILES)	MIC [µg/mL]
O=C(O)c1cn(C2CC2)c2cc(N3CCN(Cc4ccc5c(c4)OCO5)CC3)c(F)cc2c1=O	> 128
